Results: ChEMBL document CHEMBL1250478 (J Med Chem, 2010)
The source made the active and inactive calls. The rule behind the calls is not given here.

Assays:
[1] = Therapeutic index, ratio of IC50 for mice (Mus musculus) spleen lymphocytes to IC50 for chloroquine-resistant Plasmodium falciparum Dd2; type: tissue-based; conditions: read-out: Ratio IC50
Plasmodium falciparum [2] = experiment: Ratio of compound IC50 to chloroquine IC50 for chloroquine-resistant Plasmodium falciparum 7G8; type: functional
Plasmodium falciparum [3] = experiment: Ratio of compound IC50 to chloroquine IC50 for chloroquine-resistant Plasmodium falciparum Dd2; type: functional
Plasmodium falciparum [4] = experiment: Ratio of compound IC50 to chloroquine IC50 for chloroquine-sensitive Plasmodium falciparum D6; type: functional
Heme = experiment: Binding affinity to heme after 4 hrs by equilibrium binding assay
Procedure, shortened: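 Heme stock in NaOH, diluted to 5 µM in 100 mM phosphate buffer pH 5.7 and equilibrated 4 h. Optical titration by successive addition of compound, with pH held within ±0.05. Apparent dissociation constants from nonlinear least-squares fitting, assuming 2:1 heme:drug stoichiometry.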

[5] = Inhibition of beta-hematin formation after 24 hrs; type: functional
Procedure, shortened: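 40 µM heme in 0.67 M sodium acetate pH 4.8 with 0.0005 g/L Tween20, compound at 0–1000 µM. Incubated 24 h at 37 °C in the dark, then read at 415/630 nm. IC50 taken as (Dmax − Dinitial)/2. Duplicate assays, run twice.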

Plasmodium berghei [6] = experiment: Antiplasmodial activity against Plasmodium berghei infected in NMRI mice (Mus musculus) assessed as parasitaemia level at 30 mg/kg, perorally administered as single dose measured after 3 days relative to control; type: functional; conditions: route oral
Procedure, shortened: (§1)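 P. berghei blood diluted in saline to 10^8 parasitized erythrocytes/mL; 0.2 mL given i.v. to groups of 3 female NMRI mice (controls 5). Compounds dosed at 10 ml/kg either once on day 1 (oral gavage or subcutaneous) or orally at 4, 24, 48, 72 h post-infection. Parasitemia read by FACS on 100,000 RBCs from tail blood on day 3 (single dose) or day 4 (quadruple dose). Activity = % reduction versus control mean. Survival monitored to 30 days.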

Plasmodium berghei [7] = experiment: Antiplasmodial activity against Plasmodium berghei infected in NMRI mice (Mus musculus) assessed as survival rate at 30 mg/kg, perorally administered as single dose; type: functional; conditions: route oral; procedure, shortened: as §1
Plasmodium berghei [8] = experiment: Antiplasmodial activity against Plasmodium berghei infected in NMRI mice (Mus musculus) assessed as survival rate at 30 mg/kg, perorally administered as 4 consecutive doses measured post last dose; type: functional; conditions: route oral; procedure, shortened: as §1
Plasmodium berghei [9] = experiment: Antiplasmodial activity against Plasmodium berghei infected in NMRI mice (Mus musculus) assessed as parasitaemia level at 30 mg/kg, perorally administered as 4 consecutive doses measured after 3 days post last dose relative to control; type: functional; conditions: route oral; procedure, shortened: as §1
Plasmodium berghei [10] = experiment: Antiplasmodial activity against Plasmodium berghei infected in NMRI mice (Mus musculus) assessed as survival rate at 30 mg/kg, subcutaneously administered as single dose; type: functional; conditions: route subcutaneous; procedure, shortened: as §1
Plasmodium berghei [11] = experiment: Antiplasmodial activity against Plasmodium berghei infected in NMRI mice (Mus musculus) assessed as parasitaemia level at 30 mg/kg, subcutaneously after 3 days relative to control; type: functional; conditions: route subcutaneous; procedure, shortened: as §1
Plasmodium berghei [12] = experiment: Antiplasmodial activity against Plasmodium berghei infected in NMRI mice (Mus musculus) assessed as parasitaemia level at 44 mg/kg, perorally administered as 4 consecutive doses measured after 4 days post last dose relative to control; type: functional; conditions: route oral
Plasmodium berghei [13] = experiment: Antiplasmodial activity against Plasmodium berghei infected in NMRI mice (Mus musculus) assessed as survival rate at 44 mg/kg, perorally administered as 4 consecutive doses measured post last dose; type: functional; conditions: route oral; procedure, shortened: as §1
Plasmodium falciparum [14] = experiment: Antiplasmodial activity against chloroquine-resistant Plasmodium falciparum Dd2 early trophozoites infected in NMRI mice (Mus musculus) RBC assessed as inhibition of hemozoin formation at 100 nM after 24 hrs by microscopic analysis; type: functional, organism-based
Procedure, shortened: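 D6 and Dd2 cultures synchronized to ring stage with 5% sorbitol, suspended at 1% hematocrit and exposed to drug (from 1 mM stock) for 24 h at 37 °C under 5% O2/5% CO2/90% N2. Giemsa-stained smears examined by microscopy for hemozoin, parasitemia and parasite morphology.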

Plasmodium falciparum [15] = experiment: Antiplasmodial activity against chloroquine-sensitive Plasmodium falciparum D6 early trophozoites infected in NMRI mice (Mus musculus) RBC assessed as inhibition of hemozoin formation at 100 nM after 24 hrs by microscopic analysis; type: functional, organism-based
Procedure, shortened: (§2)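 Ring-stage D6 parasites synchronized with 5% sorbitol, suspended at 1% hematocrit and drug added from 1 mM stock. Incubated 24 h at 37 °C under 5% O2/5% CO2/90% N2 alongside a no-drug control. Giemsa-stained smears were used for parasitemia and for microscopic examination of hemozoin and parasite morphology.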

Plasmodium falciparum [16] = experiment: Antiplasmodial activity against synchronized chloroquine-sensitive Plasmodium falciparum D6 infected in NMRI mice (Mus musculus) RBC assessed as inhibition of hemozoin formation at 1000 nM after 24 hrs by colorimetric analysis; type: functional, organism-based
Procedure, shortened: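 D6 cultures synchronized with sorbitol, held at 1% hematocrit, drug-treated 24 h at 37 °C. Parasites freeze-thawed, then lysed 30 min at 37 °C in saponin/Triton X-100 buffer. Hemozoin pelleted at 215,000 g, washed with acetone and PBS, dissolved 2 h in 0.2 N NaOH. Heme read at A400 (ε 91,000 cm-1M-1) and expressed per parasitized erythrocyte. A 0 h culture gave the baseline.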

Plasmodium falciparum [17] = experiment: Antiplasmodial activity against synchronized chloroquine-resistant Plasmodium falciparum Dd2 infected in NMRI mice (Mus musculus) RBC assessed as inhibition of hemozoin formation at 1000 nM after 24 hrs by colorimetric analysis; type: functional, organism-based
Procedure, shortened: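 Sorbitol-synchronized D6 and Dd2 cultures at 1% hematocrit were drug-treated for 24 h at 37 °C. Parasites were freed by freeze-thaw and saponin/Triton lysis buffer (37 °C, 30 min). Hemozoin was pelleted at 215,000 g, washed with acetone and PBS, then dissolved in 0.2 N NaOH. Heme was quantified by A400 (ε 91,000 cm-1M-1) per parasitized erythrocyte. Baseline was taken from 0 h culture.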

[18] = Drug level in NMRI mice (Mus musculus) erythrocytes infected with chloroquine-sensitive Plasmodium falciparum D6 after 1 hr; type: ADME, cell-based; conditions: erythrocyte
Procedure, shortened: (§3)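 Sorbitol-synchronized mature trophozoites (about 10% parasitemia) in 5 mL complete medium, drug at about 5 µM initial medium concentration. Medium sampled over time and analyzed by C18 HPLC. NH4Cl (10 mM) added 10 min before sampling to release accumulated drug; uptake is the difference from the 1 h level. DV concentration assumes 6 × 10^7 PRBCs and a 4 fL DV. Accumulation ratio is DV/medium concentration.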

[19] = Drug level in erythrocytes infected with chloroquine-resistant Plasmodium falciparum Dd2 after 1 hr; conditions: erythrocyte
[20] = Solubility of the compound; type: physicochemical
[21] = Drug level in chloroquine-sensitive Plasmodium falciparum Dd2 digestive vacuole assessed as ratio of drug level in vacuole to medium at 5 uM after 1 hr; type: ADME; conditions: plasmodium falciparum dd2, 1 h, in the assay text read “chloroquine-resistant” for “chloroquine-sensitive”; procedure, shortened: as §3
Plasmodium falciparum [22] = experiment: Inhibition of hemozoin formation in early trophozoites of chloroquine-sensitive Plasmodium falciparum D6 infected in RBC assessed as enlarged digestive vacuole at 100 nM after 24 hrs by microscopic analysis; type: functional, organism-based; procedure, shortened: as §2
[23] = Drug level in chloroquine-sensitive Plasmodium falciparum D6 digestive vacuole after 1 hr; type: ADME; conditions: plasmodium falciparum d6, 1 h; procedure, shortened: as §3
[24] = Drug level in chloroquine-sensitive Plasmodium falciparum D6 digestive vacuole assessed as ratio of drug level in vacuole to medium at 5 uM after 1 hr; type: ADME; conditions: plasmodium falciparum d6, 1 h; procedure, shortened: as §3

Structure (SMILES) | selectivity ratio [1] | Ratio IC50 (Plasmodium falciparum [2]) | Ratio IC50 (Plasmodium falciparum [3]) | Ratio IC50 (Plasmodium falciparum [4]) | Kd (Heme) [µM] | IC50 [5] [µM] | also measured
Clc1ccc2c(NCCN3CCCN(C4c5ccccc5-c5ccccc54)CC3)ccnc2c1 | 260 | 41 | 9.6 | 9.2 | – | – | –
Clc1ccc2c(NCCN3CCN(C(c4ccccc4)c4ccccc4)CC3)ccnc2c1 | 528 | 4.3 | 3.6 | 1 | 3.3 | 2.5 | Activity (Plasmodium berghei [6]): >99.9%; Survival (Plasmodium berghei [7]): 8 days; Survival (Plasmodium berghei [8]): 16 days; Activity (Plasmodium berghei [9]): >99.9%; Survival (Plasmodium berghei [10]): 3 days; Activity (Plasmodium berghei [11]): <40%
Clc1ccc(C(c2ccccc2)N2CCN(CCNc3ccnc4cc(Cl)ccc34)CC2)cc1 (stereo unspecified) | 700 | 10 | 2 | 2.6 | – | – | –
Clc1ccc2c(NCCCN3CCN(CC(c4ccccc4)c4ccccc4)CC3)ccnc2c1 | 6970 | 3.4 | 3.3 | 0.5 | – | – | –
Clc1ccc2c(NCCCCN3CCN(C(c4ccccc4)c4ccccc4)CC3)ccnc2c1 | 846 | 7.2 | 1.3 | 1.3 | – | – | –
CN(CCCN1c2ccccc2CCc2ccccc21)CCNc1ccnc2cc(Cl)ccc12 | 269 | 21 | 5.2 | 3.6 | 7.3 | 10 | –
Clc1ccc2c(NCCN3CCC(NC(c4ccccn4)c4ccccn4)CC3)ccnc2c1 | 7310 | 7.4 | 3.9 | 1.1 | 1 | 2 | Activity (Plasmodium berghei [12]): >99.9%; Survival (Plasmodium berghei [13]): >30 days
CCN(CC)CCCC(C)Nc1ccnc2cc(Cl)ccc12 (stereo unspecified) [CHLOROQUINE] | – | – | – | – | – | – | inhibition (Plasmodium falciparum [14]): inactive; inhibition (Plasmodium falciparum [15]): inactive; inhibition (Plasmodium falciparum [16]): Active; inhibition (Plasmodium falciparum [17]): Active; Survival (Plasmodium berghei [7]): 9 days; Drug uptake [18]: 0.7 ×10⁻⁸ mol; Survival (Plasmodium berghei [8]): 23 days; Survival (Plasmodium berghei [10]): 10 days; Drug uptake [19]: 0.5 ×10⁻⁸ mol
Clc1ccc2c(NCCCN3CCN(C(c4ccccc4)(c4ccccc4)c4ccccc4)CC3)ccnc2c1 | 13600 | 10 | 4.2 | 2 | 5.4 | – | solubility [20]: Insoluble; Activity (Plasmodium berghei [6]): 99.7%; Survival (Plasmodium berghei [7]): 7 days; Survival (Plasmodium berghei [8]): 20 days; Activity (Plasmodium berghei [9]): >99.9%; Survival (Plasmodium berghei [10]): 3 days; Activity (Plasmodium berghei [11]): <40%
Clc1ccc2c(NCCCN3CCN(C4C5CC6CC(C5)CC4C6)CC3)ccnc2c1 (stereo unspecified) | 69400 | 10 | 1.8 | 0.8 | 2.5 | 14 | –
Clc1ccc2c(NCCCN3CCNCC3)ccnc2c1 | 3380 | – | 6.8 | 4.3 | – | – | –
Clc1ccc2c(NCCCN3CCN(C(c4ccccc4)c4ccccc4)CC3)ccnc2c1 | 423 | 11 | 2.6 | 1.9 | 3 | 3.5 | –
Fc1ccc(C(c2ccc(F)cc2)N2CCN(CCCNc3ccnc4cc(Cl)ccc34)CC2)cc1 | 1710 | 34 | 2.4 | 2 | – | – | –
Clc1ccc2c(NCCCN3CCCN(C4c5ccccc5-c5ccccc54)CC3)ccnc2c1 | 167 | 56 | 15 | 21 | – | – | –
OCCN1CCN(C(c2ccccc2)c2ccccc2)CC1 | > 50 | >2500 | >2500 | >2500 | – | – | –
Clc1ccc2c(NCCCN3CCCN(C(c4ccccc4)c4ccccc4)CC3)ccnc2c1 | 171 | 15 | 4.1 | 4.8 | – | – | –
Clc1ccc(C(c2ccccc2)N2CCN(CCCNc3ccnc4cc(Cl)ccc34)CC2)cc1 (stereo unspecified) | 229 | 12 | 3.5 | 3.2 | – | – | –
Clc1ccc(C(c2ccccc2)N2CCCN(CCCNc3ccnc4cc(Cl)ccc34)CC2)cc1 (stereo unspecified) | 158 | 22 | 5.7 | 6.6 | – | – | –
CN(CCCNc1ccnc2cc(Cl)ccc12)CCCN1c2ccccc2CCc2ccccc21 | 132 | 4 | 5.3 | 2.9 | 8.6 | 9 | Ratio [21]: 38000; inhibition (Plasmodium falciparum [15]): inactive; inhibition (Plasmodium falciparum [22]): Active; Activity (Plasmodium berghei [6]): <40%; Survival (Plasmodium berghei [7]): 3 days; Drug uptake [18]: 1.6 ×10⁻⁸ mol; Survival (Plasmodium berghei [8]): 8 days; Activity (Plasmodium berghei [9]): 96%; Survival (Plasmodium berghei [10]): 7 days; Activity (Plasmodium berghei [11]): 92%; Drug uptake [23]: 65000 µM; Ratio [24]: 32000; Drug uptake [19]: 1.8 ×10⁻⁸ mol
